{"source": "ChEMBL document CHEMBL1130003", "about": "“Synthesis and ligand binding of nortropane derivatives: N-substituted 2beta-carbomethoxy-3beta-(4'-iodophenyl)nortropane and N-(3-iodoprop-(2E)-enyl)-2beta-carbomethoxy-3beta-(3',4'-disubstituted phenyl)nortropane. New high-affinity and selective compounds for the dopamine transporter” (J Med Chem, 1997)", "key": {"[1]": {"target": "Sodium-dependent dopamine transporter (Rattus norvegicus, UniProt P23977)", "sequence (P23977 whole entry)": "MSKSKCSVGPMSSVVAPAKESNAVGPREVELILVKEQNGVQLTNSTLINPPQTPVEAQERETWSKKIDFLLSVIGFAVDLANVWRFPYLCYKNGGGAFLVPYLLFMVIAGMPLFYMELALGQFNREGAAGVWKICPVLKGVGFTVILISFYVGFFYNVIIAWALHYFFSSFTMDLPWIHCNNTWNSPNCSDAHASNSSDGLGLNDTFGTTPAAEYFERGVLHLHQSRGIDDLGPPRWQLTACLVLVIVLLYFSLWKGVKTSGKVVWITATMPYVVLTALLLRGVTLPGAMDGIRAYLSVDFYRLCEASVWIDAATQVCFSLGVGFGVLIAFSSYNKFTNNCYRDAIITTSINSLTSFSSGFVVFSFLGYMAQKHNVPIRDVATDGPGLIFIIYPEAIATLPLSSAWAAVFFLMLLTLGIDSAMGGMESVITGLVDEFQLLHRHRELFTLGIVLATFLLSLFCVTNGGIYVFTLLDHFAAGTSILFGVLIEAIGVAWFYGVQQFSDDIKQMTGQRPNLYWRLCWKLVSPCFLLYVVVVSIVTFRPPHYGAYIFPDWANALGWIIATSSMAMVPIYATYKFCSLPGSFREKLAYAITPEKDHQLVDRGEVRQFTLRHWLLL", "test": "Displacement of [3H]GBR-12935 from dopamine transporter (DAT) in rat brain membranes", "format": "cell membranes", "procedure,_shortened": "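Rat striatum crude membranes (100 µg protein) in sodium hydrogenocarbonate buffer pH 7.5 with 0.01% BSA. [3H]GBR-12935 1 nM (Kd 1.6 nM). Competitor 10^-5 to 10^-10 M. Incubation 37 °C, 1 h, then glass fiber filtration, ice-cold wash, beta counting. Nonspecific binding with 10^-6 M mazindol. Run in duplicate. Ki by Cheng-Prusoff.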"}, "[2]": {"target": "Norepinephrine transporter (Rattus norvegicus, UniProt Q9WTR4)", "sequence (Q9WTR4 whole entry)": "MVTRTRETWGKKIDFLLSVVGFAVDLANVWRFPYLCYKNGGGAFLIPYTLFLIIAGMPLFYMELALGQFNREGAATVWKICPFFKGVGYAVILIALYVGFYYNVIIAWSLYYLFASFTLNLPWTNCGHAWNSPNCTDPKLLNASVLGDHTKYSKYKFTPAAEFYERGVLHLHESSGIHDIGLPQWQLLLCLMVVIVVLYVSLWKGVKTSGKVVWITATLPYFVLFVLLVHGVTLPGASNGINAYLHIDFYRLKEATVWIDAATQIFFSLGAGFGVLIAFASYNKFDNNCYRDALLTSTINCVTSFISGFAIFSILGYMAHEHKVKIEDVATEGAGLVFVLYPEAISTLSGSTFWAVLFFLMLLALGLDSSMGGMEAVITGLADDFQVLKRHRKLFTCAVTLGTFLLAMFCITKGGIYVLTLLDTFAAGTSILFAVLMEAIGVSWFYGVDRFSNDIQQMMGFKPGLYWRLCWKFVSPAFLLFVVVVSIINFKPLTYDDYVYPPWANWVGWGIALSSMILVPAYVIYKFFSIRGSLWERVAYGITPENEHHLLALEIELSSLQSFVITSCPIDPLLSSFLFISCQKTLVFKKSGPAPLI", "test": "Displacement of [3H]nisoxetine from norepinephrine transporter (NET) in rat brain membranes", "format": "cell membranes", "procedure,_shortened": "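Rat frontoparietal cortex crude membranes in 50 mM Tris-HCl pH 7.4, 120 mM NaCl, 5 mM KCl. [3H]nisoxetine 0.5 nM (Kd 1.3 nM). Competitor 10^-5 to 10^-10 M. Incubation 2 °C, 5 h, then filtration, wash, beta counting. Nonspecific binding with 10^-6 M desipramine. Run in duplicate. Ki from IC50 by Cheng-Prusoff.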"}, "[3]": {"target": "Sodium-dependent serotonin transporter (Rattus norvegicus, UniProt P31652)", "sequence (P31652 whole entry)": "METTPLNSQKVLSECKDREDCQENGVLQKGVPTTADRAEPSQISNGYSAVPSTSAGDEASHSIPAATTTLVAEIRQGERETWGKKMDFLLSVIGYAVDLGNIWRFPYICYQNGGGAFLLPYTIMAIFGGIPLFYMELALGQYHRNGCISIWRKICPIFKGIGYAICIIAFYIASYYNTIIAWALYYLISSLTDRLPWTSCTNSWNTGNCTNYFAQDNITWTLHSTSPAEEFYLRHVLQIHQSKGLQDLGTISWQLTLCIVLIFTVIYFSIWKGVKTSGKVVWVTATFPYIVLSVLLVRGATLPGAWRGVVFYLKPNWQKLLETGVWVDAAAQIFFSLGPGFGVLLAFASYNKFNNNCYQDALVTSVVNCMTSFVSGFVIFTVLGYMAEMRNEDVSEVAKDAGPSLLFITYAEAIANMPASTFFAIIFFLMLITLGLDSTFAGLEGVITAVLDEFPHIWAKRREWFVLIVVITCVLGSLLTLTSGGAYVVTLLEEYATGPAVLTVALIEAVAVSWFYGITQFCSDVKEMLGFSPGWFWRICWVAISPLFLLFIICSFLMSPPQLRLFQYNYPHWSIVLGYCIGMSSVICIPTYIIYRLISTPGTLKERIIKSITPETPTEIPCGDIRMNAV", "test": "Displacement of [3H]- paroxetine from serotonin transporter (5-HTT) in rat brain membranes", "format": "cell membranes", "procedure,_shortened": "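Rat frontoparietal cortex crude membranes in 50 mM Tris-HCl pH 7.4 with 120 mM NaCl, 5 mM KCl. [3H]paroxetine 0.5 nM (Kd 0.5 nM). Competitor 10^-5 to 10^-10 M. Incubation 22 °C, 1 h, then glass fiber filtration, ice-cold wash, beta counting. Nonspecific binding with 10^-6 M fluvoxamine. Run in duplicate. Ki from IC50 by Cheng-Prusoff.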"}, "[4]": {"target": "Monoamine transporters; serotonin & dopamine (Rattus norvegicus) (UniProt P31652+P23977)", "sequence (P23977 whole entry, looked up)": "as the sequence (P23977 whole entry) above", "sequence (P31652 whole entry, looked up)": "as the sequence (P31652 whole entry) above", "test": "Selectivity index for serotonin and dopamine transporters", "format": "protein assay"}, "[5]": {"target": "Monoamine transporters; Norepininephrine & dopamine (Rattus norvegicus) (UniProt P23977+Q9WTR4)", "test": "Selectivity index for norepinephrine and dopamine transporters", "format": "protein assay"}}, "note": "pKi: −log10 of the molar value."}
{"smiles": "COC(=O)[C@@H]1C2CCC(C[C@@H]1c1ccc(C)cc1)N2C/C=C/I", "note": "(stereo not given in full)", "values": [{"measurement": "pKi", "setting": "[1]", "result": 7.77}, {"measurement": "pKi", "setting": "[2]", "result": "< 6.00"}, {"measurement": "pKi", "setting": "[3]", "result": 6.30}, {"measurement": "Selectivity", "setting": "[4]", "result": 29.4}, {"measurement": "Selectivity", "setting": "[5]", "result": "> 58"}]}
{"smiles": "COC(=O)[C@@H]1C2CCC(C[C@@H]1c1ccc(Cl)c(Cl)c1)N2C/C=C/I", "note": "(stereo not given in full)", "values": [{"measurement": "pKi", "setting": "[1]", "result": 7.54}, {"measurement": "pKi", "setting": "[2]", "result": 6.30}, {"measurement": "pKi", "setting": "[3]", "result": 7.30}, {"measurement": "Selectivity", "setting": "[4]", "result": 1.7}, {"measurement": "Selectivity", "setting": "[5]", "result": 17.2}]}
{"smiles": "C#CCN1C2CC[C@@H]1CC(c1ccc(I)cc1)[C@@H]2C(=O)OC", "note": "(stereo not given in full)", "values": [{"measurement": "pKi", "setting": "[1]", "result": 7.85}, {"measurement": "pKi", "setting": "[2]", "result": "< 6.00"}, {"measurement": "pKi", "setting": "[3]", "result": 7.00}, {"measurement": "Selectivity", "setting": "[4]", "result": 7.1}, {"measurement": "Selectivity", "setting": "[5]", "result": "> 71"}]}
{"smiles": "COC(=O)[C@H]1C(c2ccc(C(C)C)cc2)C[C@H]2CCC1N2C/C=C/I", "note": "(stereo not given in full)", "values": [{"measurement": "pKi", "setting": "[1]", "result": 6.30}, {"measurement": "pKi", "setting": "[2]", "result": "< 6.00"}, {"measurement": "pKi", "setting": "[3]", "result": 6.35}, {"measurement": "Selectivity", "setting": "[4]", "result": 0.9}, {"measurement": "Selectivity", "setting": "[5]", "result": "> 2"}]}
{"smiles": "CCCc1ccc(C2C[C@H]3CCC([C@H]2C(=O)OC)N3C/C=C/I)cc1", "note": "(stereo not given in full)", "values": [{"measurement": "pKi", "setting": "[1]", "result": 6.30}, {"measurement": "pKi", "setting": "[2]", "result": 6.12}, {"measurement": "pKi", "setting": "[3]", "result": 6.52}, {"measurement": "Selectivity", "setting": "[4]", "result": 0.6}, {"measurement": "Selectivity", "setting": "[5]", "result": 1.5}]}
{"smiles": "C=C(Br)CN1C2CC[C@@H]1CC(c1ccc(I)cc1)[C@@H]2C(=O)OC", "note": "(stereo not given in full)", "values": [{"measurement": "pKi", "setting": "[1]", "result": 7.52}, {"measurement": "pKi", "setting": "[2]", "result": "< 6.00"}, {"measurement": "pKi", "setting": "[3]", "result": 6.70}, {"measurement": "Selectivity", "setting": "[4]", "result": 6.6}, {"measurement": "Selectivity", "setting": "[5]", "result": "> 33"}]}
{"smiles": "COC(=O)[C@H]1C(c2ccccc2)C[C@H]2CCC1N2C/C=C/I", "note": "(stereo not given in full)", "values": [{"measurement": "pKi", "setting": "[1]", "result": 6.95}, {"measurement": "pKi", "setting": "[2]", "result": "< 6.00"}, {"measurement": "pKi", "setting": "[3]", "result": 7.00}, {"measurement": "Selectivity", "setting": "[4]", "result": 0.8}, {"measurement": "Selectivity", "setting": "[5]", "result": "> 8.8"}]}
{"smiles": "COC(=O)[C@H]1C(c2ccc(I)cc2)C[C@H]2CCC1N2C/C=C/I", "note": "(stereo not given in full)", "values": [{"measurement": "pKi", "setting": "[1]", "result": 7.52}, {"measurement": "pKi", "setting": "[2]", "result": 6.53}, {"measurement": "pKi", "setting": "[3]", "result": 6.02}, {"measurement": "Selectivity", "setting": "[4]", "result": 32}, {"measurement": "Selectivity", "setting": "[5]", "result": 9.8}]}
{"smiles": "COC(=O)[C@@H]1C2CC[C@H](C[C@@H]1c1ccc(I)cc1)N2C", "values": [{"measurement": "pKi", "setting": "[1]", "result": 7.57}, {"measurement": "pKi", "setting": "[2]", "result": 7.10}, {"measurement": "pKi", "setting": "[3]", "result": 8.52}, {"measurement": "Selectivity", "setting": "[4]", "result": 0.1}, {"measurement": "Selectivity", "setting": "[5]", "result": 2.9}]}
{"smiles": "C/C=C/CN1C2CC[C@@H]1CC(c1ccc(I)cc1)[C@@H]2C(=O)OC", "note": "(stereo not given in full)", "values": [{"measurement": "pKi", "setting": "[1]", "result": 7.82}, {"measurement": "pKi", "setting": "[2]", "result": 6.40}, {"measurement": "pKi", "setting": "[3]", "result": 7.12}, {"measurement": "Selectivity", "setting": "[4]", "result": 5}, {"measurement": "Selectivity", "setting": "[5]", "result": 26.6}]}
{"smiles": "COC(=O)[C@H]1C(c2ccc(I)cc2)C[C@H]2CCC1N2Cc1ccccc1C", "note": "(stereo not given in full)", "values": [{"measurement": "pKi", "setting": "[1]", "result": 7.03}, {"measurement": "pKi", "setting": "[2]", "result": "< 6.00"}, {"measurement": "pKi", "setting": "[3]", "result": 6.65}, {"measurement": "Selectivity", "setting": "[4]", "result": 2.4}, {"measurement": "Selectivity", "setting": "[5]", "result": "> 10.6"}]}
{"smiles": "COC(=O)[C@@H]1C2CCC(C[C@@H]1c1ccc(I)cc1)N2Cc1ccccc1", "note": "(stereo not given in full)", "values": [{"measurement": "pKi", "setting": "[1]", "result": 7.38}, {"measurement": "pKi", "setting": "[2]", "result": 6.22}, {"measurement": "pKi", "setting": "[3]", "result": 7.00}, {"measurement": "Selectivity", "setting": "[4]", "result": 2.3}, {"measurement": "Selectivity", "setting": "[5]", "result": 14.2}]}
